Data on 19 compounds can be found in ChEMBL document CHEMBL2384939, “Synthesis of pyrazolo[1,5-a]pyrimidine linked aminobenzothiazole conjugates as potential anticancer agents” (Bioorg Med Chem Lett, 2013).

In one test the test system is HeLa. Briefly: Cytotoxicity against human HeLa cells after 48 hrs by MTT assay. The class given is functional, cell-based. Summed up:
(§1)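 MTT assay: […] were plated in DMEM with 10% FBS and incubated for 24 h at 37 °C under CO2. Compounds diluted in culture medium were added alongside a vehicle control for 48 h. MTT (10 µl of a 5 mg/ml stock) was added for a further 4 h. The supernatant was then removed, the formazan dissolved in DMSO, and absorbance read at 540 nm. IC50 was derived.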

For another test, the system named is DU-145. Briefly: Cytotoxicity against human DU145 cells after 48 hrs by MTT assay. Particulars: DU-145, 48 h. The class given is functional, cell-based. Summed up:
as §1
For orientation: Tetrazolium dyes change colour on reduction, which living cells bring about.

A further test concerns ACHN. Briefly: Cytotoxicity against human ACHN cells after 48 hrs by MTT assay. The class given is functional, cell-based. Summed up:
as §1

A further test has as its system MCF7. Briefly: Cytotoxicity against human MCF7 cells after 48 hrs by MTT assay. The class given is functional, cell-based. Particulars: MCF7, 48 h. The procedure, abridged:
as §1

The subject of test [1] is A549. Briefly: Cytotoxicity against human A549 cells after 48 hrs by MTT assay. The class given is functional, cell-based. Particulars: A549, 48 h. Summed up: as §1
Test [2] concerns A549. Briefly: Induction of apoptosis in human A549 cells assessed as activation of caspase-3 at 2 uM after 48 hrs by ELISA relative to control. The class given is functional. The procedure, abridged:
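A549 lung cancer cells exposed to 1 and 2 µM compound for 48 h, with roscovitine as positive control. Pellets lysed for 15 min, and supernatant caspase-3 activity read by a commercial colorimetric kit relative to untreated control. Values are mean ± SD of two experiments run in triplicate.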

Test [3] deals with A549. Briefly: Cell cycle arrest at human A549 cells assessed as accumulation at S phase at 2 uM after 48 hrs by propidium iodide-staining-based FACS flow cytometric analysis (reference value: 4.48%). The class given is functional. (In general: Flow cytometry measures light scatter and fluorescence of single cells or particles in a stream.)
Test [4] concerns A549. Briefly: Cell cycle arrest at human A549 cells assessed as accumulation at G2/M phase at 2 uM after 48 hrs by propidium iodide-staining-based FACS flow cytometric analysis (reference value: 13.17%). The class given is functional.
Test [5] has as its system A549. Briefly: Cell cycle arrest at human A549 cells assessed as accumulation at sub G1 phase at 2 uM after 48 hrs by propidium iodide-staining-based FACS flow cytometric analysis (reference value: 1.02%). The class given is functional.
The test system of test [6] is A549. Briefly: Induction of apoptosis in human A549 cells assessed as DNA fragmentation at 2 uM after 48 hrs by agarose gel electrophoresis. The class given is functional, cell-based. The procedure, abridged: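 A549 cells (1×10^6) seeded in six-well plates for 24 h, then exposed to 2 µM compound or roscovitine for 48 h and pelleted. Lysate treated with SDS and RNase-A (2 h, 56 °C), then proteinase K (2 h, 37 °C). DNA precipitated with ammonium acetate/cold ethanol, dissolved in TE, and laddering resolved on 2% agarose gel against a 50 bp marker.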

In test [7] the test system is A549. Briefly: Cell cycle arrest at human A549 cells assessed as accumulation at G0/G1 phase at 2 uM after 48 hrs by propidium iodide-staining-based FACS flow cytometric analysis (reference value: 81.33%). The class given is functional.

Calls of active or inactive are those of the source. No cut-off for these calls is given here.

As for `COc1ccc(-c2cc(C(=O)Nc3nc4ccc(OC)cc4s3)nc3cc(-c4ccccc4)nn23)cc1`, the concentration for half-maximal inhibition (IC50) (in general, the concentration that gives 50% inhibition) in the test with HeLa stood at 24.5 µM; in the test with DU-145, 7.58 µM; in the test with ACHN, 38.3 µM; with MCF7 it was 19.1 µM; with A549 [1], 17.4 µM.

In the case of `COc1cc(-c2cc(C(=O)Nc3nc4ccc(F)cc4s3)nc3cc(-c4ccccc4)nn23)cc(OC)c1OC`, the concentration for half-maximal inhibition (IC50) came out at 25.1 µM in the test on HeLa; 25.7 µM with DU-145; 32.4 µM in the test on ACHN; 27.5 µM in the test on MCF7; 22.4 µM in the test on A549 [1].

Turning to `COc1ccc(-c2cc(C(=O)Nc3nc4ccccc4s3)nc3cc(-c4ccccc4)nn23)cc1OC`, the IC50 with HeLa stood at 8.91 µM; in the test with DU-145, 19.1 µM; in the test with ACHN, 7.94 µM; in the test on MCF7, 14.7 µM; in the test with A549 [1] it was 5.49 µM.

As to `COc1cc(-c2cc(C(=O)Nc3nc4cc(C)c(C)cc4s3)nc3cc(-c4ccccc4)nn23)cc(OC)c1OC`, the 50% inhibitory concentration (IC50) was 8.91 µM in the test with HeLa; 3.71 µM in the test with DU-145; 3.8 µM in the test with ACHN; 2.29 µM with MCF7; 2.34 µM with A549 [1].

`COc1ccc(-c2cc(C(=O)Nc3nc4ccc(Cl)cc4s3)nc3cc(-c4ccccc4)nn23)cc1`: the IC50 in the test on HeLa was 5.88 µM; with DU-145 it was 5.88 µM; with ACHN it was 7.24 µM; with MCF7, 4.89 µM; in the test on A549 [1], 3.09 µM.

As to `CC[C@H](CO)Nc1nc(NCc2ccccc2)c2ncn(C(C)C)c2n1` [SELICICLIB], the “fold change (FC)” value in the test with A549 [2] is recorded as 4. Besides, the half-inhibitory concentration (IC50) with HeLa was 1.81 µM; in the test on DU-145, 1.9 µM; with ACHN it was 2.88 µM; in the test with MCF7, 3.98 µM; with A549 [1], 2.18 µM. Further, the Activity worked out at 5.26% in the test with A549 [3], 40.69% with A549 [4], 7.3% in the test with A549 [5] and 46.75% with A549 [7]. For the same compound, the outcome in the test with A549 [6] was Active.

As to `COc1ccc2nc(NC(=O)c3cc(-c4cc(OC)c(OC)c(OC)c4)n4nc(-c5ccccc5)cc4n3)sc2c1`, the concentration for half-maximal inhibition (IC50) in the test with HeLa was found to be 8.7 µM; in the test with DU-145, 3.98 µM; in the test with ACHN it was 5.24 µM; in the test with MCF7 it was 2.95 µM; in the test on A549 [1], 2.81 µM.

For the compound `Cc1cc2nc(NC(=O)c3cc(-c4ccc(F)cc4)n4nc(-c5ccccc5)cc4n3)sc2cc1C`, the IC50 was 18.2 µM with HeLa; 12.9 µM in the test with DU-145; 33 µM with ACHN; 17 µM in the test with MCF7; 12.6 µM in the test on A549 [1].

As to `COc1ccc2nc(NC(=O)c3cc(-c4ccc(OC)c(OC)c4)n4nc(-c5ccccc5)cc4n3)sc2c1`, the IC50 in the test on HeLa stood at 11 µM; in the test on DU-145, 14 µM; with ACHN it was 13.3 µM; in the test on MCF7 it was 18.7 µM; in the test with A549 [1] it was 15.8 µM.

`COc1ccc(-c2cc(C(=O)Nc3nc4ccc(Cl)cc4s3)nc3cc(-c4ccccc4)nn23)cc1OC`: the IC50 with HeLa was 9.12 µM; in the test on DU-145, 9.33 µM; in the test on ACHN, 7.76 µM; in the test on MCF7 it was 6.91 µM; with A549 [1], 6.16 µM.

`COc1ccc(-c2cc(C(=O)Nc3nc4ccc(F)cc4s3)nc3cc(-c4ccccc4)nn23)cc1`: the half-maximal inhibitory concentration (IC50) in the test on HeLa amounted to 41.7 µM; in the test with DU-145, 31.4 µM; in the test with ACHN, 39.3 µM; in the test on MCF7, 35.5 µM; in the test with A549 [1], 11.7 µM.

Consider `O=C(Nc1nc2ccc(F)cc2s1)c1cc(-c2ccc(F)cc2)n2nc(-c3ccccc3)cc2n1`, for which the IC50 in the test with HeLa is 29.5 µM; with DU-145, 22.9 µM; in the test on ACHN it was 35.5 µM; with MCF7 it was 22.9 µM; with A549 [1], 14.8 µM.

Take `COc1ccc(-c2cc(C(=O)Nc3nc4cc(C)c(C)cc4s3)nc3cc(-c4ccccc4)nn23)cc1`: the concentration for half-maximal inhibition (IC50) turned out to be 14.1 µM with HeLa; 12.3 µM in the test on DU-145; 22.4 µM in the test with ACHN; 19.7 µM with MCF7; 13.2 µM in the test with A549 [1].

With `COc1ccc(-c2cc(C(=O)Nc3nc4cc(C)c(C)cc4s3)nc3cc(-c4ccccc4)nn23)cc1OC`, the concentration for half-maximal inhibition (IC50) with HeLa stood at 6.76 µM; with DU-145, 6.91 µM; in the test on ACHN, 8.7 µM; in the test on MCF7 it was 2.51 µM; in the test on A549 [1] it was 2.95 µM.

`O=C(Nc1nc2ccc(Cl)cc2s1)c1cc(-c2ccc(F)cc2)n2nc(-c3ccccc3)cc2n1`: the IC50 in the test on HeLa is 9.77 µM; in the test on DU-145 it was 17.6 µM; with ACHN it was 13.8 µM; in the test with MCF7, 19.8 µM; in the test on A549 [1], 6.6 µM.

With `COc1cc(-c2cc(C(=O)Nc3nc4ccc(Cl)cc4s3)nc3cc(-c4ccccc4)nn23)cc(OC)c1OC`, the IC50 in the test with HeLa came to 22.4 µM; in the test on DU-145, 38.9 µM; in the test on ACHN it was 41.7 µM; with MCF7 it was 30.2 µM; in the test with A549 [1] it was 18.2 µM.

Take `COc1ccc(-c2cc(C(=O)Nc3nc4ccccc4s3)nc3cc(-c4ccccc4)nn23)cc1`: the IC50 is 4.67 µM in the test on HeLa; 2.95 µM in the test with DU-145; 1.69 µM with ACHN; 2.23 µM in the test with MCF7; 1.54 µM in the test on A549 [1].

For `COc1ccc(-c2cc(C(=O)Nc3nc4ccc(F)cc4s3)nc3cc(-c4ccccc4)nn23)cc1OC`, the half-maximal inhibitory concentration (IC50) with HeLa turned out to be 8.31 µM; in the test with DU-145 it was 18.6 µM; in the test on ACHN, 8.12 µM; with MCF7, 22.4 µM; in the test with A549 [1] it was 6.91 µM.

Turning to `COc1ccc2nc(NC(=O)c3cc(-c4ccc(F)cc4)n4nc(-c5ccccc5)cc4n3)sc2c1`, the IC50 stood at 17.3 µM in the test with HeLa; 15.4 µM in the test on DU-145; 26.3 µM in the test on ACHN; 24.5 µM in the test with MCF7; 24 µM in the test with A549 [1].
